Published values from different studies.
Target: Beta-secretase 1 (BACE1, Homo sapiens, UniProt P56817)
Action: inhibitor

`COc1ccc2c(c1)OC1Oc3cc(O)cc(O)c3C(=O)C21O` (stereo not drawn) has an IC50 of 139 µM (enzyme activity).
With `CC[C@H](C[C@H](O)[C@@H](N)COc1ccc(-c2ccc(F)cc2)c(OCCCOC)c1)C(=O)N[C@H](C(=O)NCc1ccc(Cl)cc1)[C@@H](C)CC` the IC50 was 1.1 µM (enzyme activity; pH 4.5).
`CC(C)=CCc1c(O)cc(O)c2c(=O)c(-c3ccc(O)cc3)coc12` has an IC50 of 27 µM (enzyme activity).
The IC50 of `CN(C)c1nc(N2CCCC2)nc2ccccc12` is reported as 500 µM (enzyme activity; FRET; pH 5).
The IC50 of `C=C(C)[C@@H]1CCC(C)=C[C@H]1c1c(O)cc2occ(-c3ccc(O)cc3)c(=O)c2c1O` (relative stereo) is reported as > 200 µM (enzyme activity).
`CC1(c2ccccc2)COCC(N)=N1` (stereo not drawn) has an IC50 of 200 µM (enzyme activity; FRET; pH 5).
The IC50 of `Cc1cc2cc(c1)C(=O)N[C@H]([C@H](O)CN(Cc1cccc(C(C)C)c1)C(=O)OC(C)(C)C)CCC/C=C/CCCC2=O` is reported as > 10 µM (enzyme activity in cells).
With `CC[C@H](C)[C@H](NC(=O)[C@@H](C[C@H](O)[C@@H](N)COc1ccc(-c2ccc(F)cc2)c(OCCCOC)c1)C(C)C)C(=O)NCc1ccc(Cl)cc1` the IC50 was 0.81 µM (enzyme activity; pH 4.5).
`[H]/N=C1\N[C@](C)(c2cccc(Nc3cnc(C4CC4)nc3)c2Cl)CC(=O)N1[C@H]1CCO[C@@H](C)C1` gave an IC50 of > 10 µM (enzyme activity; FRET).
